Measurements pooled from the literature.
WDR5: WD repeat-containing protein 5 (WDR5, Homo sapiens, UniProt P61964)
HDAC7: Histone deacetylase 7 (HDAC7, Homo sapiens, UniProt Q8WUI4)
OfChi-h: Chitinase (OfChi-h, Ostrinia furnacalis, UniProt Q4AE59)

Structure (SMILES) | target | effect on | mode | technique | concentration | measurement | result
COc1cc(-c2cncc3c2CN(C)Cc2cc(N4CCNCC4)ccc2-3)cc(OC)c1OC | Serine/threonine-protein kinase 35 (STK35, Homo sapiens, UniProt Q8TDR2) | enzyme activity | inhibitor | – | 1 µM | remaining activity | 111%
C[C@@H]1CN(c2ccc(-c3cc(C(=O)NCCOCCOCCOCCOCCOCCOCCNC(=O)/C=C/c4[nH]cc(C(=O)N[C@@H](CC(N)=O)c5ccc(F)c(Cl)c5)c4-c4ccc(Cl)cc4F)ccc3F)cc2NC(=O)c2ccc(F)cc2C(F)(F)F)C[C@H](C)N1C | WDR5 | thermal stability | – | DSF | 5.5 µM | ΔTm | 5.9 °C
CC(C)Oc1ccc(S(=O)(=O)c2ccc(Oc3cc(OCC(N)=O)c(C(=O)C(Cl)Cl)cc3[N+](=O)[O-])cc2)cc1 | [Pyruvate dehydrogenase (acetyl-transferring)] kinase isozyme 3, mitochondrial (PDK3, Homo sapiens, UniProt Q15120) | enzyme activity | inhibitor | ATP luminescence | 10 µM | inhibition | 27.9%
Cc1cc([C@@H](C)Nc2ccccc2C(=O)O)c2nc(N3CCC(F)(F)CC3)c(C#N)c(=O)n2c1 | Protein kinase C epsilon type (PRKCE, Homo sapiens, UniProt Q02156) | binding | – | competition with immobilised ligand | 10 µM | remaining binding | 100%
O=C(NO)c1cncc(OS(=O)(=O)Oc2ccc(C(F)(F)F)cc2)c1 | HDAC7 | enzyme activity | inhibitor | fluorescence | 10 µM | inhibition | 49%
CN(C)c1nc(NCc2ccc(OC(F)(F)F)cc2)c(/N=N/c2ccc(Cl)cc2)c(N(C)C)n1 | OfChi-h | enzyme activity | inhibitor | fluorescence | 1 µM | inhibition | 85%
CNc1ncc2c(/C=C/C(=O)N3CCC(OC)CC3)nn(Cc3cccc(C(F)(F)F)c3)c2n1 | Bone morphogenetic protein receptor type-1A (BMPR1A, Homo sapiens, UniProt P36894) | enzyme activity | inhibitor | radiometric | 1 µM | remaining activity | 93%
C[C@@H]1CN(c2ccc(-c3cc(C(=O)NCCOCCOCCOCCOCCOCCOCCOCCOCCOCCNC(=O)/C=C/c4[nH]cc(C(=O)N[C@@H](CC(N)=O)c5ccc(F)c(Cl)c5)c4-c4ccc(Cl)cc4F)ccc3F)cc2NC(=O)c2c[nH]c(=O)cc2C(F)(F)F)C[C@H](C)N1C | WDR5 | thermal stability | – | DSF | 5.5 µM | ΔTm | 8.9 °C
O=C(NO)c1cncc(OS(=O)(=O)Oc2ccc3ccccc3c2)c1 | HDAC7 | enzyme activity | inhibitor | fluorescence | 10 µM | inhibition | 46%
C=CC(=O)N1CCC(COCC(=O)N2CCN(c3nc(-c4cnc(N)nc4C(F)F)nc(N4CCOC[C@@H]4C)n3)CC2)CC1 | Epithelial discoidin domain-containing receptor 1 (DDR1, Homo sapiens, UniProt Q08345) | binding | – | competition with immobilised ligand | 1 µM | remaining binding | 99%
COc1ccc(S(=O)(=O)N(CC(=O)NO)CC(C)C)cc1 | 72 kDa type IV collagenase (MMP2, Homo sapiens, UniProt P08253) | enzyme activity | inhibitor | – | 0.5 µM | inhibition | 60.9%
CCCCc1ccc(CNc2nc(N(C)C)nc(N(C)C)c2/N=N/c2ccc(Cl)cc2)cc1 | OfChi-h | enzyme activity | inhibitor | fluorescence | 1 µM | inhibition | 91.9%
O=C(O)CNc1cccc(CN(Cc2ccc(-n3cccn3)cc2)S(=O)(=O)c2cccnc2)n1 | Beta-2 adrenergic receptor (ADRB2, Homo sapiens, UniProt P07550) | ligand displacement | – | radioligand | 10 µM | inhibition | 12%
